Assay results reported in ChEMBL document CHEMBL4038313, “Expanding the Antiviral Spectrum of 3-Fluoro-2-(phosphonomethoxy)propyl Acyclic Nucleoside Phosphonates: Diamyl Aspartate Amidate Prodrugs” (J Med Chem, 2017).

Tests used:
Hepatitis B virus [1] = test: Antiviral activity against HBV ayw1 infected in human HepG2(2.2.15) cells assessed as reduction in viral replication by measuring extracellular viral DNA copy number after 6 days by real-time qPCR method; type: functional, cell-based; settings: ayw1, HepG2 2.2.15, 144 h
Method in brief: (§1)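 HepG2.2.15 cells (two copies of HBV ayw1 genome), 1.5 × 10^4/well in DMEM with 2% FBS and 380 μg/mL G418. After 16–24 h, compound added in triplicate, medium with compound renewed at day 3. Supernatant collected at day 6, Pronase-treated, and extracellular HBV DNA measured by TaqMan qPCR (precore/core) against an HBV DNA standard curve. EC50/EC90 derived; CC50 by MTS uptake.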

[2] = Cytotoxicity against human HepG2.2.15 cells assessed as cell viability by tetrazolium dye uptake assay; type: cell-based, HepG2 2.2.15
Method in brief: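 HepG2.2.15 cells (two integrated copies of HBV ayw1 genome) were seeded at 1.5 × 10^4 cells/well in DMEM with 2% FBS, 380 μg/mL G418, glutamine, antibiotics and nonessential amino acids. After 16−24 h, medium with various compound concentrations was added in triplicate and renewed on day 3. After 6 days of treatment, viability was read by MTS uptake and CC50 was calculated.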

[3] = Selectivity index, ratio of CC50 for HepG2.2.15 cells to EC50 for HBV ayw1 infected in human HepG2(2.2.15) cells assessed as reduction in viral replication by measuring extracellular viral DNA copy; method in brief: as §1
Hepatitis B virus [4] = test: Antiviral activity against HBV ayw1 infected in human HepG2(2.2.15) cells assessed as reduction in viral replication by measuring intracellular viral DNA copy number after 6 days byr by real-time qPCR assay; type: functional, cell-based; settings: ayw1, HepG2 2.2.15, 144 h
Method in brief: (§2)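 Run as the HepG2.2.15 6-day assay (triplicate compound, medium with compound renewed at day 3). At the end, total intracellular DNA was isolated from the cells and HBV DNA copy number measured by TaqMan qPCR. EC50/EC90 derived; SI is CC50/EC50.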

[5] = Selectivity index, ratio of CC50 for HepG2.2.15 cells to EC50 for HBV ayw1 infected in human HepG2(2.2.15) cells assessed as reduction in viral replication by measuring intracellular viral DNA copy; method in brief: as §2
[6] = tested on: Human immunodeficiency virus 1; test: Antiviral activity against CXCR4-tropic HIV-1 NL4-3 infected in human TZM-bl cells assessed as inhibition of virus-induced cytopathic effect preincubated with cells for 30 mins followed by viral infection measured after 48 hrs in presence of p-24 HIV-1 Ag by luciferase reporter gene assay; type: functional, cell-based; settings: Human immunodeficiency virus 1, NL4-3, TZM-bl
Method in brief: (§3)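 TZM-bl cells, 1 × 10^4 per well in DMEM with 10% FBS and 10 mM […], incubated 30 min at 37 °C with compound. Then HIV-1 NL4.3 (X4) or BaL (R5) added at 100 pg p24 Ag per well. After 48 h, cells lysed with luciferase substrate. Tat-induced luminescence read after 10 min dark incubation as a measure of replication.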

[7] = tested on: Human immunodeficiency virus 1; test: Antiviral activity against CCR5 tropic HIV1 BaL infected in human TZM-bl cells assessed as inhibition of virus-induced cytopathic effect preincubated with cells for 30 mins followed by viral infection measured after 48 hrs in presence of p-24 HIV-1 Ag by luciferase reporter gene assay; type: functional, cell-based; settings: Human immunodeficiency virus 1, BaL; method in brief: as §3
[8] = Cytotoxicity against human TZM-bl cells assessed as cell viability by tetrazolium dye assay; type: cell-based
[9] = tested on: Human immunodeficiency virus 1; test: (§4) Antiviral activity against CXCR4-tropic HIV-1 NL4-3 infected in human PHA-stimulated PBMC assessed as inhibition of viral replication by measuring reduction in p24 antigen production preincubated with cells for 30 mins followed by viral infection measured on day 10 post infection in presence of IL-2 by ELISA; type: functional; settings: Human immunodeficiency virus 1, NL4-3
Method in brief: (§5)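 PBMCs stimulated with 2 μg/mL PHA for 3 days at 37 °C, then 5 × 10^5 cells/ml preincubated 30 min at 37 °C with serial compound dilutions plus 2 ng/mL IL-2. Infected with 1500 pg/well HIV-1 BaL or 500 pg/well other isolates. IL-2 re-added on days 3 and 6. Supernatant p24 Ag measured by ELISA at day 10. EC50 is 50% inhibition of replication.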

[10] = tested on: Human immunodeficiency virus 1; test: as §4, with “CCR5 tropic HIV1 BaL” for “CXCR4-tropic HIV-1 NL4-3”; type: functional; settings: Human immunodeficiency virus 1, BaL; method in brief: as §5
[11] = Cytotoxicity against human PHA-stimulated PBMC assessed as cell viability by tetrazolium dye assay; type: cell-based
[12] = Selectivity index, ratio of CC50 for human TZM-bl cells to EC50 for CXCR4-tropic HIV-1 NL4-3 infected in human TZM-bl cells; type: toxicity, cell-based; settings: read-out: Ratio CC50/EC50
[13] = Selectivity index, ratio of CC50 for human TZM-bl cells to EC50 for CCR5 tropic HIV1 BaL infected in human TZM-bl cells; type: toxicity, cell-based; settings: read-out: Ratio CC50/EC50
[14] = Selectivity index, ratio of CC50 for human PHA-stimulated PBMC to IC50 for CXCR4-tropic HIV-1 NL4-3 infected in human PHA-stimulated PBMC
[15] = Selectivity index, ratio of CC50 for human PHA-stimulated PBMCs to IC50 for CCR5 tropic HIV1 BaL infected in human PHA-stimulated PBMC
[16] = tested on: Human immunodeficiency virus 1; test: Antiviral activity against tenofovir-resistant CXCR4-tropic HIV-1 NL4-3 harboring reverse transcriptase K65R mutant infected in human MT4 cells assessed as inhibition of viral replication inhibition of virus-induced cytopathic effect after 6 days by XTT dye based assay; type: functional, cell-based; settings: Human immunodeficiency virus 1, NL4-3, MT4, 144 h
Method in brief: (§6)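 MT-4 cells, 1 × 10^4 per well, given compound dilutions and wild-type NL4-3 or K65R NL4-3. Virus titred to give 85–95% cell killing at day 6. Incubated 6 days at 37 °C, 5% CO2. Viability read by XTT at 450/650 nm. EC50 from CPE reduction and toxicity from uninfected drug wells, by four-parameter fit. Fold change is K65R EC50 over wild-type EC50.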

[17] = tested on: Human immunodeficiency virus 1; test: Selectivity ratio of EC50 for tenofovir-resistant CXCR4-tropic HIV-1 NL4-3 harboring reverse transcriptase K65R mutant infected in human MT4 cells to EC50 for CXCR4-tropic HIV-1 NL4-3 infected in human MT4 cells; type: functional; method in brief: as §6
[18] = Cytotoxicity against human MT4 cells assessed as reduction in cell viability after 6 days by XTT tetrazolium dye-based assay; method in brief: as §6
[19] = tested on: Human immunodeficiency virus 1; test: Antiviral activity against CXCR4-tropic HIV-1 NL4-3 infected in human MT4 cells assessed as inhibition of virus-induced cytopathic effect after 6 days by XTT dye based assay; type: functional, cell-based; settings: Human immunodeficiency virus 1, NL4-3, MT4, 144 h; method in brief: as §6

Q: With `C=C1[C@H](CO)[C@@H](O)C[C@@H]1n1cnc2c(=O)[nH]c(N)nc21.O` [ENTECAVIR] as the compound, how does the EC50 (Hepatitis B virus [1]) read?
A: The EC50 was under 0.01 µM.

Q: And the EC90 (Hepatitis B virus [1])?
A: The EC90 was over 1 µM.

Q: What about the CC50 [2] of the same compound?
A: The CC50 was over 1 µM.

Q: What about the “Ratio CC50/EC50” value [3] of the same compound?
A: Its value is over 2381.

Q: And the EC50 (Hepatitis B virus [4])?
A: Its EC50 is 0.00035 µM.

Q: What about the EC90 (Hepatitis B virus [4]) of the same compound?
A: Its EC90 is over 1 µM.

Q: What about the “Ratio CC50/EC50” value [5] of the same compound?
A: The value was over 2857.

Q: Which results are given for `Nc1ccn([C@@H]2CS[C@H](CO)O2)c(=O)n1` [LAMIVUDINE]?
A: EC50 (Hepatitis B virus [1]): 0.02 µM; EC90 (Hepatitis B virus [1]): > 2 µM; CC50 [2]: > 2 µM; Ratio CC50/EC50 [3]: >105; EC50 (Hepatitis B virus [4]): 0.00887 µM; EC90 (Hepatitis B virus [4]): > 2 µM; Ratio CC50/EC50 [5]: >225

Q: What does the source list for `C[C@H](Cn1cnc2c(N)ncnc21)OCP(=O)(O)O` [TENOFOVIR ANHYDROUS]?
A: EC50 [6]: 4 µM; EC50 [7]: 6.91 µM; CC50 [8]: > 100 µM; IC50 [9]: 0.38 µM; IC50 [10]: 1.4 µM; CC50 [11]: > 25 µM; selectivity ratio [12]: > 25; selectivity ratio [13]: > 14; Ratio CC50/IC50 [14]: >66; Ratio CC50/IC50 [15]: >18; EC50 [16]: 0.1 µM; Ratio EC50 [17]: >16.7; CC50 at 144 h [18]: > 20 µM; EC50 [19]: < 0.06 µM

Q: With `CC(C)OC(=O)OCOP(=O)(CO[C@H](C)Cn1cnc2c(N)ncnc21)OCOC(=O)OC(C)C.O=C(O)/C=C/C(=O)O` [TENOFOVIR DISOPROXIL FUMARATE] as the compound, how does the IC50 [9] read?
A: The IC50 was 0.08 µM.

Q: What about the IC50 [10] of the same compound?
A: The IC50 was 0.22 µM.

Q: And the CC50 [11]?
A: The CC50 was 14.6 µM.

Q: And the “Ratio CC50/IC50” value [14]?
A: The value was 182.

Q: What about the “Ratio CC50/IC50” value [15] of the same compound?
A: Its value is 66.

Q: What about the EC50 [16] of the same compound?
A: Its EC50 is 11.3 µM.

Q: What about the “Ratio EC50” value [17] of the same compound?
A: Its value is 2.3.

Q: And the CC50 at 144 h [18]?
A: The CC50 at 144 h was over 20 µM.

Q: With `Cc1cn([C@H]2C[C@H](N=[N+]=[N-])[C@@H](CO)O2)c(=O)[nH]c1=O` [ZIDOVUDINE] as the compound, how does the EC50 [16] read?
A: Its EC50 is 0.005 µM.

Q: What about the “Ratio EC50” value [17] of the same compound?
A: The value was 1.3.

Q: What about the CC50 at 144 h [18] of the same compound?
A: The CC50 at 144 h was over 0.5 µM.

Q: And the EC50 [19]?
A: Its EC50 is 0.004 µM.
